# Assay outcomes deposited in PubChem by several laboratories.
# CR mimetic SO = caloric restriction mimetics inhibiting age-related superoxide in yeast; S. cerevisiae aged cells, superoxide DHE fluorescence; stronger effect = lower value; superoxide response (% of plate mean), % at 10 µM; actives 0.18% (n = 330,000); AID 2690;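 active = superoxide response under a set limit, about three screen SD below normal, cut at about 65% in these data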;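 also: yeast aged for seven days with compound at 30 °C before DHE staining; 100% = average MFI of all compound-treated wells on the plate with controls excluded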
# NRP1-CendR mod = modulators of CendR peptide binding to human neuropilin-1; O14786; FAM-RPARPAR peptide binding to NRP-1, fluorescence polarization; inhibition, % at 25 µM; actives 0.85% (n = 360,000); AID 602438;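 active = inhibition or corrected inhibition above about 18%, plus a signal ratio from 0.5 to 1.5, limit read from the data, passing the limit was not always enough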
# Target sequence (O14786 whole entry, looked up): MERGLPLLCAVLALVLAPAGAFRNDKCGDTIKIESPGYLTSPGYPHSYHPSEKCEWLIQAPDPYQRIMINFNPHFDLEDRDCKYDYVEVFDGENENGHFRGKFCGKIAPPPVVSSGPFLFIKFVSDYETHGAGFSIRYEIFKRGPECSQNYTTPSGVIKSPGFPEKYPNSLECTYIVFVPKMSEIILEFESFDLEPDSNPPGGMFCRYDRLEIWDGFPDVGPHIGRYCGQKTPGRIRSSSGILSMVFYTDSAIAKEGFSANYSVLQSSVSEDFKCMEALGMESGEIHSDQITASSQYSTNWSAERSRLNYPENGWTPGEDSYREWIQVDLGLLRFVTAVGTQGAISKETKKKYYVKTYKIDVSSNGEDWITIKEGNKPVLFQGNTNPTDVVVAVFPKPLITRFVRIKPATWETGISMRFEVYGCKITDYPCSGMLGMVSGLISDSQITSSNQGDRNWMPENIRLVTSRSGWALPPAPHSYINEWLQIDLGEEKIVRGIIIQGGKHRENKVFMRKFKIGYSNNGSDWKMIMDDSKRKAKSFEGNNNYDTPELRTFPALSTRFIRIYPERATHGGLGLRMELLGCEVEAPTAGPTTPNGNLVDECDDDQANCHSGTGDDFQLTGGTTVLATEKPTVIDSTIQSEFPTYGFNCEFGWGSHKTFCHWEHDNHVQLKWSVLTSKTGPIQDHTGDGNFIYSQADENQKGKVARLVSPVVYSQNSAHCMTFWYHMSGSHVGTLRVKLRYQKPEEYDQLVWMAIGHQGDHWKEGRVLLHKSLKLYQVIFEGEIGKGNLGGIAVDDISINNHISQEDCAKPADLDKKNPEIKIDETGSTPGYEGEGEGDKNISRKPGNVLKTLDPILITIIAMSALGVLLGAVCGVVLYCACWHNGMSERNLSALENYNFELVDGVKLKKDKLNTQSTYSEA
# HIF activator = HIF pathway transcriptional activation; U2OS HRE-luciferase reporter, luminescence; normalized: DMSO 0%, desferrioxamine 100%; activation, % at 7.5 µM (by protocol); actives 0.32% (n = 300,000); AID 1910;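 active = mean activation of at least 10% of the iron chelator positive control signal, with at least half of replicates also reaching 10%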
# V-ATPase pHluor = regulators of yeast V-ATPase proton transport; S. cerevisiae, pHLuorin cytosolic pH fluorescence; response, % at 10 µM; actives 0.37% (n = 350,000); AID 504577; in the data active = response mostly above about 7.3%, no sharp cut-off; inactive = mostly below about 5.4%; also: actives read high
# AI-2 QS mod = Vibrio harveyi AI-2 quorum sensing modulation. actives 0.4% (n = 300,000). AID 2094. activity change, % at 7.5 µM. Vibrio harveyi JMH597 AI-2 luminescence/OD600 ratio, 9 h; stronger effect = lower value; strain lacks LuxN and CqsS sensors; 0 = neutral-control median; in the data active = activity change below about -75%, passing the limit was not always enough;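 also: luminescence divided by OD600 gain over 9 h not by final OD600 alone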
# T cruzi repl = T. cruzi replication inhibition; T. cruzi beta-gal in NIH3T3, luminescence, 90 h; AID 1885; actives 1.4% (n = 300,000); inhibition, % (no concentration beside the values);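 active = mean inhibition across valid replicates above about 55%, limit read from the data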;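 also: signal also drops with host cell toxicity which is not excluded here; 0% = plate median of DMSO wells and 100% = zero luminescence signal; higher percent means less beta-gal luminescence so fewer parasites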
#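 assay system = mouse NIH/3T3 fibroblasts infected with β-gal-expressing T. cruzi Tulahuen C4 | input = 5,000 NIH/3T3 host cells per well | buffer or medium = DMEM plus 2% FBS | timing = 3 h host attachment, then at least 90 h co-culture | measured by = GalScreen luminescence, 60 min | evaluation = luminescence reflecting intracellular parasite burden, expressed as percent inhibition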
# * marks the source's active call; other numbers are inactive results; . = no result given. Only some compounds are listed: those with a hit (about 3% of all), similar ones and a draw of the others.
SMILES,CR mimetic SO,NRP1-CendR mod,HIF activator,V-ATPase pHluor,AI-2 QS mod,T cruzi repl
OCC[C@H]1C[C@H](O)[C@@H](O)[C@]2(CCCO2)O1,101,38*,0,4,8,-17
CCS(=O)c1ccccc1C(=O)OCC(=O)Nc1ccc2ccccc2c1 (stereo unspecified),79,5,.,1,.,.
CN(C(=O)COC(=O)c1cnc(Cl)c(Cl)c1)C1CCCCC1,100,24*,.,-1,.,.
O=C(Cn1c(=O)c2c(ncn2C2CCCC2)n(Cc2ccccc2)c1=O)N1CCc2ccccc21,99,29*,0,0,19,8
Nc1nc(Cl)cc(N2CCC(c3cc(-c4ccc(Cl)cc4)n[nH]3)CC2)n1,107,-3,-1,3,3,58*
NS(=O)(=O)c1cccnc1Nc1cccc(Cl)c1Cl,94,24*,1,2,2,-11
O=C(N/C(=C\c1ccc2c(c1)OCO2)C(=O)N1CCOCC1)c1cccs1,88,11,0,-1,9,-11
COc1ccc(/C=N/N=C2/CC(C)(C)Cc3n[nH]c(=O)cc32)cc1,94,50*,1,-1,2,-21
O=C(OC(c1ccccc1)c1nccc2ccccc12)c1cc([N+](=O)[O-])cc([N+](=O)[O-])c1 (stereo unspecified),124,-4,-11,-4,49,58*
C[C@@H]1CN([C@H](C)CO)C(=O)c2cc(NC(=O)Nc3cccc4ccccc34)ccc2O[C@H]1CN(C)Cc1ccc(C(F)(F)F)cc1,117,-26,.,0,.,.
COc1ccc(CCNC(=O)c2cc(C(C)C)on2)cc1OC,102,2,0,2,32,-1
COc1nc(Nc2nc3ccccc3c(=O)[nH]2)nc2ccc(C)cc12,90,-8,0,-5,23,58*
COc1ccc(-n2nnnc2SC(C)C(=O)NC2CCCC2)cc1 (stereo unspecified),82,20*,.,-3,.,.
CCOc1cccc(CN2CCCC(CCC(=O)NCc3ccccc3F)C2)c1O (stereo unspecified),98,7,0,-2,40,56*
CC1CCN(C(=O)N[C@@H](Cc2ccccc2)C(=O)O)CC1,98,20*,0,0,8,-7
CC1CN(CCOc2cccc(Oc3ccccc3)c2)CC(C)O1 (stereo unspecified),134,10,-1,1,-8,-4
O=[N+]([O-])c1ccc(-c2ccc(/C=N/Nc3nc(N4CCCC4)nc(N4CCCC4)n3)o2)cc1,97,-55,0,1,10,42
Cc1ccc(OCCN2C(=O)C(=O)c3cc(C)ccc32)cc1,103,4,0,0,14,33
OCC1(Cc2cccc(Cl)c2)CCCN(Cc2ccc(F)c(F)c2)C1 (stereo unspecified),105,-2,-5,-3,22,23
Cc1nc2ncnn2c(C)c1CCC(=O)N1CCN(Cc2ccccc2)CC1,126,-3,0,0,24,-7
CC1(C(=O)NCc2ccc3c(c2)OCO3)CCN1C(=O)CCc1ccc(Cl)cc1Cl (stereo unspecified),.,-16,.,.,.,.
CNc1cncc(-c2cccc(O)c2)n1,.,-9,.,.,.,.
CCOc1ccc(NC(=O)CN2CCN(CC(=O)Nc3ccc(Cl)c(C(F)(F)F)c3)CC2)cc1,91,21*,-1,2,-5,11
N#C/C(=C/c1ccc(N2CCCCCC2)o1)c1cccc(F)c1,108,127,-1,1,12,66*
COc1cccc(-n2c(C)n[nH]c2=O)c1,100,-3,0,2,18,-3
SMILES,CR mimetic SO,NRP1-CendR mod,HIF activator,V-ATPase pHluor,AI-2 QS mod,T cruzi repl
CCN(C(=O)COC(=O)/C=C/c1c(C)nn(-c2ccccc2)c1C)C1CCS(=O)(=O)C1 (stereo unspecified),94,1,0,-1,21,5
COc1ccc(-c2csc(C(O)c3ccc(OC)cc3)n2)cc1 (stereo unspecified),.,-8,.,.,.,.
Cc1ccnc(SCCn2c(N3CC(C)CC(C)C3)nc3c2c(=O)n(C)c(=O)n3C)n1 (stereo unspecified),94,1,-1,0,16,4
CC(C)NC(=O)c1onc(CSc2cccc3ccccc23)c1C(=O)O,95,-7,-3,5,13,-15
CC1=C(C(=O)N2CCCCCC2)CC(CC(=O)NCCN2CCOCC2)C(=O)N1Cc1ccccc1 (stereo unspecified),.,29*,.,.,.,.
COc1ccccc1NC(=O)COC(=O)C1CC(=O)N(c2ccc3c(c2)OCCO3)C1 (stereo unspecified),91,0,.,5,.,.
O=C(O)CCc1[nH]c2ccccc2c1Sc1ccccc1,102,0,-1,0,-7,-10
COc1cc(C(=O)C(O)c2ccc(O)c(OC)c2)ccc1O (stereo unspecified),.,13,.,-3,.,.
Cn1nccc1C(=O)N/N=C/c1c(O)ccc2ccccc12,120,-7,101*,5,4,-3
COc1ccc2oc(=O)c(C(=O)NCc3ccc4c(c3)OCO4)cc2c1,107,-3,0,3,16,2
CCc1ccc(C2C(=O)c3ccccc3C2=O)cc1,92,-5,16*,3,16,6
O=C(O)c1cocc1C(=O)O,.,0,.,2,.,.
Cc1ccccc1NC(=S)N1CCN(Cc2ccc3c(c2)OCO3)CC1,86,30*,-1,-1,25,13
O=C(CN1CCN(Cc2ccc(Cl)cc2)C1=O)NCCCN1CCOCC1,94,9,0,-3,34,-8
CCC(C)Nc1nc(N)c([N+](=O)[O-])c(Nc2ccccc2OC)n1 (stereo unspecified),79,6,0,-1,6,16
O=C(NCC(c1cccs1)N1CCOCC1)c1cc([N+](=O)[O-])cc([N+](=O)[O-])c1 (stereo unspecified),92,16,0,-5,33,73*
Cc1ccc(-c2nnn(CC(=O)Nc3ccc4nn(-c5ccccc5)nc4c3)n2)o1,109,-8,-2,16*,28,1
O=C(O)/C=C/C(=O)c1ccc2c(c1)CCc1ccccc1-2,92,-88,2,1,-89*,-19
